This is an account of results in ChEMBL document CHEMBL2396579, “Synthesis and in vitro photocytotoxicity of coumarin derivatives for one- and two-photon excited photodynamic therapy” (J Med Chem, 2013).

Molecules are shown by their SMILES. pIC50: −log10 of the molar value. Converted amounts (≈) assume the structure as drawn. The source made the active and inactive calls. The calls are words filed in the database; no cut-off is given here.

A short description of data set [1]: Octanol-water partition coefficient, log P of the compound. It counts as physicochemical.
Data set [2] relates to HepG2. Put plainly: Photocytotoxicity against human HepG2 cells assessed as cell viability at 20 uM incubated for 4 hrs prior to 630 mW laser irradiation for 10 mins followed by 24 hrs incubation in dark by CCK-8 assay. In kind it is functional. The following applies: for viability at 20 µM: HepG2, light or radiation study, read-out: Activity. Summed up:
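HepG2 cells were incubated with 20 μM photosensitizer for 4 h and split into two equal series. One series received 800 nm femtosecond laser light (1.64 W cm−2, 1 kHz, 130 fs) for 10 min; the other stayed dark as control. Both were held 24 h in the dark before viability was read. Photosensitizer-free cells were also irradiated. Mean ± SD, three replicates.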
A general note: Formazan colour is commonly taken as a measure of viable cells.

The nature of data set [3]: Solubility of the compound in PBS buffer at pH 7.4. It counts as physicochemical.
Data set [4] deals with HepG2. In words: Cellular uptake in human HepG2 cells at 20 uM after 4 hrs by fluorescence spectrophotometry. In kind it is ADME, cell-based. The following applies: hepg2, 4 h. The gist of the method:
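HepG2 cells were incubated with 20 μM photosensitizer for different times and intracellular concentration was measured at each time point. Mean ± SD, three replicates.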

The subject of data set [5] is HepG2. In words: Photocytotoxicity against human HepG2 cells assessed as growth inhibition incubated for 4 hrs in dark prior to 20 mW cm'-2 laser irradiation for 20 mins followed by 24 hrs incubation in dark by CCK8 assay. It counts as functional, cell-based. To be noted: HepG2, light or radiation study. Summed up:
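HepG2 cells were loaded with photosensitizer for 4 h and then irradiated with a 532 nm laser for 20 min at 20 mW cm−2. They were kept in the dark for 24 h before the viability test. IC50 is the concentration giving 50% growth inhibition.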

For data set [6], the system named is HepG2. Put plainly: Dark cytotoxicity against human HepG2 cells after 24 hrs by CCK-8 assay. In kind it is cell-based. To be noted: HepG2, 24 h. Summed up:
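HepG2 cells exposed to a range of photosensitizer concentrations (tested up to 50 μM) for 24 h without light before the viability test. IC50 is the concentration giving 50% growth inhibition.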

The test system of data set [7] is HepG2. In words: Intracellular ROS generation in human HepG2 cells at 20 uM after 4 hrs by DCFH-DA-based fluorescence analysis. In kind it is functional, cell-based. The gist of the method:
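Intracellular ROS in HepG2 cells was detected with the probe 2,7-dichlorodihydrofluorescein diacetate (DCFH-DA), which ROS convert to fluorescent 2,7-dichlorofluorescein.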

A short description of data set [8]: Drug uptake in human HepG2 cell mitochondria at 10 uM after 4 hrs by confocal laser scanning microscopy. In kind it is ADME. The following applies: hepg2, 4 h.

Regarding `CCN(CC)c1ccc2cc(C(=O)/C=C/c3ccc(N(C)CCOCCOCCOCCOC)cc3)c(=O)oc2c1`, the log partition coefficient (logP) (commonly a log measure of how a compound divides between an organic and an aqueous phase) in data set [1] worked out at 3.4. Besides, the viability at 20 µM with HepG2 [2] worked out at 20%. In addition, the concentration in solution in data set [3] (solubility) came to 0.026 mg/mL (≈ 45.9 µM). Also, the Drug uptake entry (in the data set on HepG2 [4]; in data set [8]) was “Active” each time. The pIC50 (usually the negative decadic logarithm of the IC50, by convention in mol/L) with HepG2 [5] was 5.41; in the data set with HepG2 [6], under 4.30. The outcome with HepG2 [7] was Active.

The molecule `CCN(CC)c1ccc2cc(C(=O)/C=C/c3ccc(N(CCOCCOCCOCCOC)CCOCCOCCOCCOC)cc3)c(=O)oc2c1` came in with a logP in data set [1] of 2.2. The viability at 20 µM in the data set on HepG2 [2] was determined as 30%. Besides, the concentration in solution in data set [3] (solubility) came to 0.75 mg/mL (≈ 1010 µM). The Drug uptake entry (with HepG2 [4]; in data set [8]) was “Active” throughout. Moreover, the pIC50 is 5.34 in the data set on HepG2 [5] and under 4.30 with HepG2 [6]. Further, the outcome with HepG2 [7] was Active.

For the molecule `COCCOCCOCCOCCN(CCOCCOCCOCCOC)c1ccc(/C=C/C(=O)c2cc3ccc(OCCOCCOCCOC)cc3oc2=O)cc1`, in data set [1], the logP is 0.3. In addition, the result in the data set with HepG2 [2] was inactive. Also, the solubility – broadly, the concentration that dissolves in the medium under given conditions – in data set [3] was over 10 mg/mL. Also, the Drug uptake result is reported as “Active” in the data set with HepG2 [4] and “Not Active” in data set [8]. The pIC50 in the data set with HepG2 [5] and with HepG2 [6] was under 4.30 in each case. The outcome with HepG2 [7] was Active.

In data set [1], `CCN(CC)c1ccc(/C=C/C(=O)c2cc3ccc(OCCOCCOCCOC)cc3oc2=O)cc1` registered a logP of 3. The viability at 20 µM with HepG2 [2] is 70%. In data set [3], this molecule registered a solubility of 0.0011 mg/mL (≈ 2.16 µM). The Drug uptake result (in the data set with HepG2 [4]; in data set [8]) was “Active” each time. The pIC50 with HepG2 [5] was 5.09; in the data set with HepG2 [6] it was under 4.30. The outcome in the data set on HepG2 [7] was Active.

`COCCOCCOCCOCCN(C)c1ccc(/C=C/C(=O)c2cc3ccc(OCCOCCOCCOC)cc3oc2=O)cc1` had a log partition coefficient (logP) in data set [1] of 1.4. Besides, the result with HepG2 [2] was inactive. Further, the solubility in data set [3] is 0.7 mg/mL (≈ 1060 µM). The Drug uptake result is “Active” in the data set on HepG2 [4] and “Not Active” in data set [8]. Besides, the pIC50 in the data set with HepG2 [5] and in the data set with HepG2 [6] was under 4.30 throughout. Moreover, the result in the data set with HepG2 [7] was Active.
